Measurements reported in ChEMBL document CHEMBL1140640, “C-geranyl compounds from Paulownia tomentosa fruits” (J Nat Prod, 2007).

What was measured:
[1] = system: Radical scavenging activity; test: Antioxidant activity assessed as DPPH radical scavenging activity at 10 uM by TEAC assay; format: functional
Outline: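 Test solutions of 10 µM in MeOH were mixed 0.2 mL to 1.8 mL with methanolic DPPH at 22 mg/L. Absorbance at 517 nm was read every minute for 5 min, then every 5 min up to 30 min. Activity was followed over time and expressed as Trolox equivalent antioxidant capacity (TEAC).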

[2] = Cytotoxicity against rat WB344 cells at 100 uM after 24 hrs; format: cell-based; details: wb344, 24 h
Outline: (§1)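 Neutral red uptake: cells in DMEM were grown ~24 h, then given compounds in DMSO for 24 h, then NR-containing medium ([…] as printed) for 3 h. Cells were PBS-washed, fixed 15 min in 0.5% formaldehyde/1% CaCl2, and dye extracted in 1% HOAc/50% EtOH with 20 min shaking. Read at A540 as % of DMSO control; mean of three independent measurements.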

[3] = Cytotoxicity against rat WB344 cells at 5 uM after 24 hrs; format: cell-based; details: wb344, 24 h; outline: as §1
[4] = Cytotoxicity against rat WB344 cells at 25 uM after 24 hrs; format: cell-based; details: wb344, 24 h; outline: as §1
[5] = Cytotoxicity against rat WB344 cells after 24 hrs; format: cell-based; details: WB344, 24 h
Outline: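 Epithelioid cells were cultured in DMEM ~24 h, exposed 24 h to DMSO-dissolved compounds, then to neutral red for 3 h. After formaldehyde/CaCl2 fixation, dye was extracted in acidified ethanol and read at 540 nm. Inhibition = (1 − T/C) × 100 against control OD540; IC50 taken from dose-response curves.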

Row | SMILES | Trolox equivalent antioxidant capacity (TEAC) [1] | Activity [2] [%] | Activity [3] [%] | Activity [4] [%] | IC50 [5] [µM]
1 | C=C(C)C(O)CC/C(C)=C/Cc1c(O)cc2c(c1O)C(=O)[C@H](O)[C@@H](c1ccc(O)c(OC)c1)O2 (stereo not given in full) | 2 | – | – | – | –
2 | CC(C)=CCC/C(C)=C/Cc1c(O)cc2c(c1O)C(=O)C[C@@H](c1ccc(O)c(O)c1)O2 [NYMPHAEOL A] | 5.2 | 2 | 98 | 57 | 14.3
3 | COc1cc([C@@H]2CC(=O)c3c(cc(O)c(C/C=C(\C)CCC=C(C)C)c3O)O2)ccc1O | 0.8 | 2 | 100 | 73 | 30.2
4 | CC(C)=CCC/C(C)=C/Cc1c(O)cc2c(c1O)C(=O)C[C@@H](c1ccc(O)cc1)O2 [BONANNIONE A] | 0.4 | 9 | 97 | 95 | –
